The values that follow come from ChEMBL document CHEMBL1770150, “Synthesis, biological evaluation and molecular modeling studies of quinolonyl diketo acid derivatives: new structural insight into the HIV-1 integrase inhibition” (Eur J Med Chem, 2011).

The target of data set [1] is T1, Human immunodeficiency virus type 1 integrase (Human immunodeficiency virus 1, UniProt Q7ZJM1). As to the kind of experiment: Inhibition of HIV1 integrase 3' processing activity after 1 hr by gel based assay in presence of magnesium. In outline:
(§1)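 Buffer was 20 mM HEPES pH 7.5, 1 mM DTT, 10 mM MgCl2 and 10% DMSO, for 1 h at 37 °C. DNA was precipitated, phenol/chloroform-extracted and analysed on gel. IC50 was fitted from percent inhibition versus concentration, from duplicate experiments.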

Data set [2] has as its system Human immunodeficiency virus 1. As to the kind of experiment: Antiviral activity against HIV1 NL4-3 infected in human TZM-bl cells assessed as inhibition of Tat protein-induced transactivation after 48 hrs by beta galactosidase assay. The data set is classed as functional, organism-based. The note with it: Human immunodeficiency virus 1, NL4-3, TZM-bl. In outline:
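TZM-bl cells were grown in DMEM at 37 °C with 5% CO2 and plated at 5000 cells/well. After 48 h the medium was replaced with compound dilutions (0.00128 to 4). Cells were infected with NL4-3 (100 ng p24) 4 h later. At 48 h post-infection, cells were lysed in PBS with 0.1% NP-40 and 5 mM MgCl2. β-galactosidase was read with chlorophenol red-galactopyranoside. EC50 came from dose-response curves.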

Data set [3] addresses T1, Human immunodeficiency virus type 1 integrase. Briefly: Inhibition of HIV1 integrase strand transfer activity after 1 hr by gel based assay in presence of magnesium. In a few lines:
as §1

Data set [4] can be described thus: Cytotoxicity against human TZM-bl cells assessed as cell viability after 3 days by WST-1 assay. Format: cell-based. In a few lines:
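TZM-bl cells were seeded at 5000/well, and compound dilutions (100 to 0.032) were added 2 h later. Cells and compound were held 3 days at 37 °C in growth medium. Viability was measured by WST-1 cleavage, absorbance at […]. Cytotoxicity is the percent reduction in viable cells relative to drug-free control cultures.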
A general note: Formazan colour is commonly taken as a measure of viable cells.

A short description of data set [5]: Selectivity index, ratio of CC50 for human TZM-bl cells to EC50 for HIV1 NL4-3. Format: toxicity, cell-based. Conditions: read-out: Ratio CC50/EC50. In a few lines:
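Index was calculated as CC50/EC50, both determined in TZM-bl cells (WST-1 viability over 3 days; NL4-3 infection with β-galactosidase read-out).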

A word on the IC50: it is the concentration needed to halve the response being measured. The term EC50 denotes the concentration that produces a half-maximal response. Usually CC50 stands for the concentration at which the toxic effect on the cells reaches its halfway point.

T1 sequence (Q7ZJM1 whole entry): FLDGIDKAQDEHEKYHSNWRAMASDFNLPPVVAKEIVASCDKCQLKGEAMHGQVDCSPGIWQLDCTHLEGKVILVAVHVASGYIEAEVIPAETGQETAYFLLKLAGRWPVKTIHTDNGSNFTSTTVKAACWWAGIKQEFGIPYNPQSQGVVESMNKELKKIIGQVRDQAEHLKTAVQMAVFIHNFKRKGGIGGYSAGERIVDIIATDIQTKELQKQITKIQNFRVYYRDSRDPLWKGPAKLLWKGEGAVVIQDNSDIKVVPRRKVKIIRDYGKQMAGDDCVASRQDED

As for `CCOC(=O)/C(O)=C/C(=O)c1cn(Cc2ccc(F)cc2)c2ccc(OCc3ccc(F)cc3)cc2c1=O`, the half-inhibitory concentration (IC50) in data set [1] and in data set [3] was more than 300 µM in each case. The concentration for a half-maximal effect (EC50) in data set [2] was 13 µM. The half-maximal cytotoxic concentration (CC50) at 72 h in data set [4] is more than 1000 µM. Further, the selectivity ratio in data set [5] came to 77.

As to `O=C(O)/C(O)=C/C(=O)c1cn(Cc2ccc(F)cc2)c2ccc(OCc3ccc(F)cc3)cc2c1=O`, the IC50 in data set [1] is 3 µM; in data set [3] it was 0.05 µM. The EC50 in data set [2] is 1 µM. The CC50 at 72 h in data set [4] is more than 1000 µM. In addition, the selectivity ratio in data set [5] amounted to 1000.

For the compound `CCOC(=O)/C=C/c1ccc2c(c1)c(=O)c(C(=O)/C=C(\O)C(=O)OCC)cn2Cc1ccc(F)cc1`, the IC50 in data set [1] and in data set [3] was more than 300 µM in each case. Besides, the concentration for a half-maximal effect (EC50) in data set [2] is more than 140 µM. The CC50 at 72 h in data set [4] was more than 1000 µM. Moreover, the selectivity ratio in data set [5] was 7.

Turning to `O=C(O)/C=C/c1ccc2c(c1)c(=O)c(C(=O)/C=C(\O)C(=O)O)cn2Cc1ccc(F)cc1`, the IC50 was found to be 8 µM in data set [1] and 0.03 µM in data set [3]. Besides, the EC50 in data set [2] came to 5 µM. For the same compound, the CC50 at 72 h in data set [4] is more than 1000 µM. Moreover, the selectivity ratio in data set [5] amounted to 200.

Turning to `O=C(O)/C(O)=C/C(=O)c1cn(Cc2ccc(F)cc2)c2ccc(Br)cc2c1=O`, the IC50 in data set [1] came to 1.6 µM; in data set [3], 0.03 µM. Besides, in data set [2], the 50% effective concentration (EC50) worked out at 4 µM. In data set [4], the CC50 at 72 h is more than 1000 µM. Also, the selectivity ratio in data set [5] worked out at 250.
